Measurements from the EternaBench riboswitch data.

Test system: MS2 coat protein
Assay: apparent Kd, MS2 coat protein; higher = weaker binding; RNA-MaP array; FMN 200 µM where present
Procedure, shortened: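 Stalled E. coli RNA polymerase transcribed the designs on Illumina sequencing-chip clusters. SNAP-549-labelled MS2 coat protein was titrated from 0.7 or 1.5 nM, doubling to 3 µM, without and then with constant ligand, in 100 mM Tris-HCl pH 7.5, 80 mM KCl, 4 mM MgCl2, BSA, DTT, yeast tRNA and Tween-20. Per-cluster binding curves were fitted to green signal normalised to red-channel RNA signal and control-cluster median Fmax. The apparent Kd is the median of the filtered fits.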

[1] = designed as: ON switch for flavin mononucleotide, no ligand
[2] = ligand present: flavin mononucleotide, designed as: ON switch for flavin mononucleotide
[3] = designed as: OFF switch for flavin mononucleotide, no ligand
[4] = ligand present: flavin mononucleotide, designed as: OFF switch for flavin mononucleotide

Sequence	apparent Kd [1]	apparent Kd [2]	apparent Kd [3]	apparent Kd [4]
AUCGCUCAGCAGAAGGGACUGACAUGAGGAUCACCCAUGUCUUUUAUGGUCAGGAUAUGUUGCCGAACCACGAAAAGUGGGUGC	25.7 nM	9.27 nM	–	–
AUCGUGUUAGGAUAUACACGUCGCUGGGUAGCUAGCGAUGGGUAGAAGGAACAUGAGGAUCACCCAUGUUCGGG	–	–	178 nM	188 nM
AUCUCGUCAGGAUAUCCUAGUAAUUGUUUCAUAUUUACGAUGGAGAAGGGACAUGAGGAUCACCCAUGUUGGUC	–	–	64.4 nM	144 nM
AUGAAAGUAACACAGGAUAUCCAGGAUACAACAUGAGGAUCACCCAUGUACAUACGAACGUAUAAGGAGAAGGGUGGAUGAUCUUC	215 nM	264 nM	–	–
AUGACAUGCAGAGCGCAACGGCGUACAUGAGGAUCACCCAUGUAGGAUAUACUACACAAAGUGUAGUAGAAGGACAUGCGACUG	–	–	18.6 nM	21.3 nM
AUGAGUAAAGCAGGAUAUCUAUUGUCUCAGUAACAUGAGGAUCACCCAUGUAGAGAAGGGCUUAGUCAUUCACUUCGGAGUUGU	–	–	14.8 nM	38 nM
AUGCCAAAAGGAGGAUAUGGAGCCUUAUUGGCUCCAGAAGGCUUGACAUGAGGAUCACCCAUGUGGCAGUGGUCUAAUGACCAC	18.5 nM	15.1 nM	–	–
AUGGAACAUGAGGAUCACCCAUGUGAGGAUAUCGUCGGCGCGCUUGAAACGAGCUGCCCGAGAAGGCACAGUGG	–	–	160 nM	238 nM
AUGGAUACCACAGGAUAUACCUGGAAUAUCCAGGUAGAAGGGUGGUCCAUCCUAUGUAAAUACAUGAGGAUCACCCAUGUGUCC	256 nM	244 nM	–	–
AUGGCUAAUGAGAAGGUGUAUAUAAAUUAUAUACAAGGAUAUCGGUCAAGCAUGAAAACAUGAGGAUCACCCAUGUUAAGCCAU	8.11 nM	7.01 nM	–	–
AUGGGACAUGAGGAUCACCCAUGUCAGGAUAUUUAGUCGCUGCGGAAAUGUGUUGGUUGGAGAAGGGACAUCAU	–	–	38.3 nM	35.1 nM
AUGGGCUAAGGAUAUAGACGACGACACAUGAGGAUCACCCAUGUCAGUAAUGGGUCUUGGCUAGAAGGUAGAACCC	–	–	44.5 nM	72.7 nM
AUGGUACAUGAGGAUCACCCAUGUUAGGAUAUCGCGUGACCUAAAACUAAGAGACACACGAGAAGGGACGACAU	–	–	89.6 nM	78.1 nM
AUGGUCAAGUGUGAGGAUAUCCAUGCUCCCACAUGAGGAUCACCCAUGUCUUAAAGGGCGUAAAGGGAGAAGGUACGAACGCCAC	34.3 nM	27.8 nM	–	–
AUGGUCAUGUUAGGAUAUGACGCGCUGUACGCAUCAGAAGGAACAUGAGGAUCACCCAUGUAUAGAGUAAUGUCGCUUACUCUC	–	–	47.9 nM	187 nM
AUGGUUGUCGUAGGAUAUGUAGGAUAUUCCUACAUGAGGAUCACCCAUGUUCGCAUGGAAGAAGGACAGAAGGACGAUAACCAC	1310 nM	8.46 nM	–	–
AUGUUACAUGAGGAUCACCCAUGUCAGGAUAUCUAUCAUAGCAUAGAAAUAUGCGGGUAGAGAAGGGACUAUCC	–	–	15.4 nM	13.8 nM
AUUAACUACAUAGGAUAUUGAUACAUGAGGAUCACCCAUGUCACCCAUUUAUAUAUUAAUAUUGACAAGAAGGAUGUGGUUACA	13.1 nM	6.13 nM	–	–
AUUAAUUAAUUAAUACAUGAGGAUCACCCAUGUAAUAAGAUCAAGGAUAUCAGCUCGAAUAGAGCUGAGAAGGUGAUCACAUGU	555 nM	226 nM	–	–
AUUAAUUAAUUAAUACAUGAGGAUCACCCAUGUAAUAAGAUCUAGGAUAUCAGCUCGAAUAGAGCUGAGAAGGAGAUCACAUGU	43.4 nM	35.3 nM	–	–
AUUAGUAAUAAGGAUAUCACUAGCUGCGGCUAGUGAGAAGGUAUUACAUGAGGAUCACCCAUGUGAUUAAUUAA	–	–	76.4 nM	418 nM
AUUAUUAUAUUAUACAUGAGGAUCACCCAUGUUAUAAGUCAUGAGGAUAUGGUUUUGUAGAUUUUCCAGAAGGCAUUUAACUUA	13.3 nM	7.8 nM	–	–
AUUGAUGUUGAGGAUAUGCUUAUAUUUAUACUUGCAGAAGGCGAUACAUGAGGAUCACCCAUGUUCAUGGAAGU	–	–	31.3 nM	33.8 nM
AUUGUAGUUGUGAGGAUAUCGUUGAUUUUUUGAAACGAGAAGGCACAUGAGGAUCACCCAUGUAAGUUGUAGGU	–	–	80.6 nM	315 nM
AUUGUUAAGUUAGGAUAUAGUAAAAUGAUUUAGUUAGAAGGAGCUCACAUGAGGAUCACCCAUGUAAGAGGAUCACCCAUGUAU	–	–	24.9 nM	18.3 nM
AUUUAACAUGAGGAUCACCCAUGUGAGGAUAUGUCCAUUUUAAACAAAUAGGAUAUGGACAGAAGGCACACCGG	–	–	162 nM	366 nM
AUUUAUGGCCAGAAGGACAUGAGGAUCACCCAUGUAGGAUAUGGACGAUUUUACUCGGCGGUUUGUUAAGGAAGCACCGGCGGU	7.76 nM	6.08 nM	–	–
AUUUCAAUCUAUACUAUACAAACAACAUGAGGAUCACCCAUGUAGGAUAUCGUAUGUAUCAACUACGAGAAGGACAUAAUCUUA	–	–	13.7 nM	13.4 nM

Sequence	apparent Kd [1]	apparent Kd [2]	apparent Kd [3]	apparent Kd [4]
AUUUUAACAUAGGAUAUCGAAUUUAUUAUUUAACGAGAAGGAUGAACAUGAGGAUCACCCAUGUGGUAUCAUGG	–	–	217 nM	93.6 nM
AUUUUACAUGAGGAUCACCCAUGUUUUGGUGGGUCAGGAUAUAGAUCGGAUGAGUUCUGGCUAGAAGGGACAUAUA	75.9 nM	66.4 nM	–	–
AUUUUAUAACAAGGAUAUACUAAACAUGAGGAUCACCCAUGUAAUAUUAUGAGUGAGAGAGAGAAGUAGAAGGUGUAUUAUUUU	–	–	102 nM	128 nM
AUUUUCCUGGCAGGAUAUCUUACACAUGAGGAUCACCCAUGUACAAAAGUGGGAGAAGGGUCGUGGAGGUGUAUAGUCGAAUAG	79.2 nM	36.1 nM	–	–
AUUUUGUCAGGAUAUGAGUAGUAGGACGAAAGUGCUACUACUUAGAAGGGACAUGAGGAUCACCCAUGUCUUCC	–	–	13.9 nM	16.8 nM
AUUUUUAAGGUAGGAUAUAGUAUAAUGAUUUAAUUAGAAGGAUCUCACAUGAGGAUCACCCAUGUAAUAGGAUUACCCAUGUAU	–	–	27.8 nM	22.7 nM
CAAAAGUAUAACAAUUUCGAGGCACAGGAUAUGAGUGUGCACAUGAGGAUCACCCAUGUUAUAACUUAGAAGGGUGACCAUUGC	265 nM	443 nM	–	–
CAAAGUUGGUAAGGAUAUCCCACAUUAUUCUGACCCGUGCAAGCUACAUGAGGAUCACCCAUGUGGGAGAAGGUGCGGUAAAGA	–	–	6.16 nM	6.11 nM
CAACUGUGAGGAUAUGGUGAGUAGUGCCUGAGCGCUGCUCACCAGAAGGCACAUGAGGAUCACCCAUGUAUGAC	–	–	46 nM	164 nM
CAAGUGCCGGAAGGAUAUCAGCGAUGUCACGCUUGAGAAGGUCUGUGCACAUGAGGAUCACCCAUGUCCGCCAGACUCCUUAAC	–	–	9.98 nM	8.49 nM
CAAUAUAACACAGGAUAUGUCUCGUUUACAUGAGGAUCACCCAUGUCCGAAACAGAAGGGUGACCUGAUAUAGGACGUUAGGUG	367 nM	138 nM	–	–
CAAUUCUGAGGAUAUCGAUUUUUGUACAUGAGGAUCACCCAUGUCCUUUUUAUUUAAUCCCGAGAAGGCAGUGUAU	–	–	23.3 nM	26.1 nM
CAAUUGGCACAGAAGGGUGACAUGAGGAUCACCCAUGUAGCGUGGCAUUCAGGAGGAGCCACGCCACAGGAUAUGUGCCGGCAC	138 nM	116 nM	–	–
CAAUUUAUAACAGGAUAUGUAAUUCAAUAGAAAAUAGAAGGGUUUUAUACAUGAGGAUCACCCAUGUCAUGUAUCAUAAUUACC	–	–	143 nM	122 nM
CAAUUUAUAUCAGGAUAUACAAUACAAUGAUUAGUAGAAGGGAUUAAUACAUGAGGAUCACCCAUGUCAUGUGUCAUAAUAACC	–	–	24.2 nM	19.1 nM
CAAUUUAUGUCAGGAUAUACAAUACAAUGAUUAGUAGAAGGGAUUAAUACAUGAGGAUCACCCAUGUCAUGUGUCAUAAUAACC	–	–	26.1 nM	20.1 nM
CACACGAAAGUCGAACGAUGAUCCAGAAGGAGUAUAACAUGACAUGAGGAUCACCCAUGUGCCAACUAGGAUAUGGAUCAUGGG	–	–	86.3 nM	15.1 nM
CACAGGGAUUCAGGAUAUAUUAGCCGAGGCCGCGUAGAAGGGAAAUCCUGACAUGAGGAUCACCCAUGUUGACCCGCCUUCCAU	52.8 nM	62.5 nM	–	–
CACCGUUACCUAGGAUAUAGUACAUGAGGAUCACCCAUGUAAUAAAUGAGAAUUUCGGAUGUAUGCUAGAAGGAGGAAAUCGGC	–	–	39 nM	40.2 nM
CACGGCGCAUGAGGAUAUCAGGGCGACCUUUCGACAUGAGGAUCACCCAUGUAAUCUACUCGGCGUGAGAAGGCAUGACAGCCA	286 nM	136 nM	–	–
CACGGGUUAGGAUAUGCAUGGUGAAAAGACGCGAUCCUUAGACAUGAGGAUCACCCAUGUAGAAGGAACGCAAU	–	–	18.6 nM	15.9 nM
CACUCGUGUCUAGGAUAUGAGUGACAAGCGCGAGAUUUCCUCGCCGCUAGCUCAGAAGGAGACAUGAGGAUCACCCAUGUAAGG	–	–	90 nM	24.4 nM
CACUGUUUAGAGGAUAUUUACGGGUCACACCCAGGAGAAGGCUGUACAUGAGGAUCACCCAUGUGGUGCGCCUG	–	–	32.4 nM	51.3 nM
CAGCACAUGAGGAUCACCCAUGUGCAUCCAUCAUGUGCCGUGCAGGAUAUAGACCGCCGUCCAGUCUAGAAGGGCACCGAUGAC	–	–	159 nM	75.1 nM
CAGCCCUGAGGAUAUCCACCCUCGUACAUGAGGAUCACCCAUGUUUCCCUCUGGGCUUUCGGAGAAGGCAGGUAUC	–	–	78.6 nM	77.3 nM
CAGCGAUAGCUGAACAAUCUAUCUGAGGAUAUUCAUAUAAACAUGAGGAUCACCCAUGUAAAUUGGGAGAAGGCAGAUAGAUUG	18 nM	5.06 nM	–	–
CAGCUACCCAGUAUGGGUUUUUGUACAGAAGGCCAGGUACAUGAGGAUCACCCAUGUAAAGAUAUGGAGGAUAUGUUAGUGUAU	29.1 nM	8.08 nM	–	–
